Article PMC4636435 (Cell host & microbe, 2015)
Entries after “also recorded” stand apart in the source; their conditions may differ.

Key:
cathelicidin = details: human cells; ref Liu et al., 2006; cited from earlier work
wild-type and Δemm1 GAS = assay: Resistance of wild-type and Δemm1 GAS to antimicrobial peptides; type: cell-based, Streptococcus pyogenes (group A Streptococcus); details: serum-free DMEM with 10% THB, 24 h; for M1-dependent protection of GAS from killing by the peptide: wild-type vs. Δemm1 GAS
How it was run: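 GAS M1T1 5448 and isogenic Δemm1 were grown overnight at 37°C, diluted 1:40 in Todd-Hewitt broth, grown statically at 37°C to OD600 0.400, then PBS-washed. 2×10^5 bacteria in serum-free DMEM with phenol red and 10% THB were exposed to cathelicidin- or defensin-family peptides. MIC was the lowest concentration preventing growth after 24 h. Means ± s.d., n=3; ≥3 independent experiments.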

human neutrophils = assay: Neutrophil chemotaxis in transwell system; type: cell-based; details: 1 h, 37°C, n=3
[1] = molecular target: LL-37, human cathelicidin antimicrobial peptide (human); assay: SPR
recombinant M1 protein = assay: Pulldown with His-tagged recombinant M1 as bait / blot; type: binding, Streptococcus pyogenes (group A Streptococcus), M1T1
recombinant M49 protein = molecular target: T1, recombinant M49 protein (Streptococcus pyogenes (group A …, UniProt P16947 42-359)); assay: SPR
T1 sequence: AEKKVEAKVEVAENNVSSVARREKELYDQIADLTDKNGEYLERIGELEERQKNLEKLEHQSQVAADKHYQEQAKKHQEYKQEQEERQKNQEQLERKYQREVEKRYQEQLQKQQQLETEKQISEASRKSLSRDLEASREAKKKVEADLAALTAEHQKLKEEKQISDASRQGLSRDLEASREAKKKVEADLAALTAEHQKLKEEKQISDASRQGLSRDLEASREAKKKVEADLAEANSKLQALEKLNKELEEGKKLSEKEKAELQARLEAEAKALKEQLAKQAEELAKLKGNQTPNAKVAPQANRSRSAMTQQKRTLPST

M1 protein = assay: SPR; type: binding, Streptococcus pyogenes (group A Streptococcus), M1T1; details: ratio of Kd M49 vs. M1, SPR
[2] = tested on: M1T1 GAS, wild-type vs. Δemm1; assay: FACS detection of cathelicidin on bacterial surface; type: cell-based, Streptococcus pyogenes (group A Streptococcus); details: recombinant hCAP18, wild-type vs. Δemm1, anti-LL-37 antibody

C=C1CC[C@H](O)C/C1=C/C=C1\CCC[C@]2(C)[C@@H]([C@H](C)/C=C/[C@H](C)C(C)C)CC[C@@H]12 [vitamin D]
induction of cathelicidin expression (cathelicidin): strongly induces cathelicidin expression

KR-20: processed form of cathelicidin expressed by keratinocytes in human skin; de novo synthesis (Anaspec) (KRIVQRIKDFLRNLVPRTES)
M1-dependent protection of GAS from killing by the peptide (wild-type and Δemm1 GAS): M1 protected GAS from killing

N-formyl-Met-Leu-Phe [fMLP]
stimulation of neutrophil chemotaxis (human neutrophils): stimulated robust chemotaxis of neutrophils

recombinant M1 protein (from UniProt Q99XV0) (natural protein)
Kd [1]: 1.18 µM

mCRAMP: active murine form of cathelicidin; de novo synthesis (Anaspec) (ISRLAGLLRKGGEKIGEKLKKIGQKIKNFFQKLVPQPE)
binding and inhibition by M1 vs. M49 (recombinant M1 protein; statement in the in vivo section): M1 but not M49 binds and inhibits CRAMP
M1-dependent protection of GAS from killing by the peptide (wild-type and Δemm1 GAS): M1 protected GAS from killing

B1: recombinant hCAP18, full-length human cathelicidin (natural protein)
chain: QVLSYKEAVLRAIDGINQRSSDANLYRLLDLDPRPTMDGDPDTPKPVSFTVKETVCPRTTQQSPEDCDFKKDGLVKRCMGTVTLNQARGSFDISCDKDNKRFALLGDFFRKSKEKIGKEFKRIVQRIKDFLRNLVPRTES
Kd (recombinant M49 protein): 9.07 µM

B2: hCAP18: full-length human cathelicidin precursor, recombinant, expressed from pET28a (protein)
chain: B1 chain
modifications: left off: His tag (from the vector pET28a), end not stated, state not stated
stronger binding of M1 compared to M49 protein (from Kd) (M1 protein): 10 fold
major cathelicidin form pulled down by M1 from neutrophil lysate (recombinant M1 protein; whole lysates from neutrophils, Western blot with anti-LL-37 antibody): the major cathelicidin form detected was uncleaved hCAP18
binding to bacterial surface [2]: recombinant hCAP18 bound the GAS surface in an M1-dependent manner; also recorded: Δemm1 GAS binds significantly less hCAP18 than wild-type GAS
antimicrobial activity (wild-type and Δemm1 GAS; wild-type and Δemm1 GAS): lacked antimicrobial activity

B3: recombinant M49 protein (natural protein)
chain: T1 sequence
Kd [1]: 62.7 µM
